Results collected from several papers.
Each line is one published result; the experiments were not run side by side. ≈ marks a conversion by molar mass, not a printed value.

SMILES	target or system	assay	test system	conditions	endpoint	value
COc1ccc(Nc2cnnc3cc(-c4cnc(N5CCCN(C)CC5)nc4)ccc23)nc1	Trypanosoma cruzi	parasite growth	C2C12	intracellular, amastigote	EC50	7.5 µM
COc1ccc(NC(=O)Nc2cccc(-c3cn(Cc4ccc(Cl)cc4)nn3)c2)cc1	Huh-7	cell growth or viability, CCK-8	–	50 µM, 48 h	viability	67.1%
O=C(Nc1ccc(Cl)cc1)Nc1ccc(-c2cn(Cc3ccc(Cl)cc3)nn2)cc1	Huh-7	cell growth or viability, CCK-8	–	50 µM, 48 h	viability	83.6%
CN1CCN(c2ccc(-c3ccc4nncc(Nc5ncccn5)c4c3)cc2)CC1	Trypanosoma cruzi	parasite growth	C2C12	intracellular, amastigote	EC50	7.9 µM
COc1cc(C=O)ccc1OC1=C(Cl)C(=O)c2ccccc2C1=O	Alternaria alternata	microbial growth, broth dilution	–	–	MIC	12 mg/L (≈ 35 µM)
O=C(Nc1ccc(-c2cn(Cc3ccc(Cl)cc3)nn2)cc1)Nc1ccccc1Br	Huh-7	cell growth or viability, CCK-8	–	50 µM, 48 h	viability	80.2%
COc1ccc(NC(=O)Nc2ccc(-c3cn(Cc4cccc(Cl)c4)nn3)cc2)cc1	Huh-7	cell growth or viability, CCK-8	–	50 µM, 72 h	viability	82.5%
COc1ccc(Nc2cnnc3ccc(-c4cnc(N5CCCN(C)CC5)nc4)cc23)cc1Cl	Trypanosoma cruzi	parasite growth	C2C12	intracellular, amastigote	EC50	0.93 µM
O=C(NCc1cn(Cc2ccc(Br)cc2)nn1)Nc1ccccc1Br	Huh-7	cell growth or viability, CCK-8	–	50 µM, 48 h	viability	61.2%
COc1ccc(NC(=O)Nc2cccc(-c3cn(Cc4ccc(C)cc4)nn3)c2)cc1	Huh-7	cell growth or viability, CCK-8	–	72 h	IC50	19.3 µM
COc1ccc(Nc2cnnc3cc(-c4cnc(N5CCCN(C)CC5)nc4)ccc23)cc1Cl	Trypanosoma cruzi	parasite growth	C2C12	intracellular, amastigote	EC50	2 µM
Cc1ccccc1Cn1cc(-c2cccc(NC(=O)Nc3ccc(F)cc3)c2)nn1	Huh-7	cell growth or viability, CCK-8	–	50 µM, 48 h	viability	46%
O=C(Cn1ccnc1[N+](=O)[O-])NCc1ccccc1	Trypanosoma cruzi	parasite growth	Vero, TULAHUEN	72 h, intracellular, amastigote	IC50	2.23 µM
CN1CCN(c2ccc(-c3ccc4c(Nc5cnccn5)cnnc4c3)cc2)CC1	Trypanosoma cruzi	parasite growth	C2C12	intracellular, amastigote	EC50	> 10 µM
O=C(Nc1ccc(Cl)cc1)Nc1cccc(-c2cn(Cc3ccc(Cl)cc3)nn2)c1	Huh-7	cell growth or viability, CCK-8	–	50 µM, 48 h	viability	84%
CN1CCN(c2ncc(-c3ccc4c(Nc5ncccn5)cnnc4c3)cn2)CC1	Trypanosoma cruzi	parasite growth	C2C12	intracellular, amastigote	EC50	> 10 µM
O=C(NCc1cn(Cc2ccc(Cl)cc2)nn1)Nc1ccc(Cl)cc1	Huh-7	cell growth or viability, CCK-8	–	50 µM, 48 h	viability	65.7%
Cc1ccc(Nc2cnnc3ccc(-c4ccc(N5CCN(C)CC5)cc4)cc23)cn1	Trypanosoma cruzi	parasite growth	C2C12	intracellular, amastigote	EC50	3.3 µM
COc1ccc(NC(=O)Nc2cccc(-c3cn(Cc4cccc(Cl)c4)nn3)c2)cc1	Huh-7	cell growth or viability, CCK-8	–	50 µM, 72 h	viability	10.8%
O=C(Nc1ccc(Cl)cc1)Nc1ccc(-c2cn(Cc3ccc(Br)cc3)nn2)cc1	Huh-7	cell growth or viability, CCK-8	–	50 µM, 48 h	viability	98.4%
COc1ccc(NC(=O)NCc2cn(Cc3ccc(Br)cc3)nn2)cc1	Huh-7	cell growth or viability, CCK-8	–	50 µM, 72 h	viability	86%
O=C(NCc1cn(Cc2ccc(Cl)cc2)nn1)Nc1ccccc1Br	Huh-7	cell growth or viability, CCK-8	–	50 µM, 72 h	viability	65.6%
COc1ccc(NC(=O)NCc2cn(Cc3ccc(Cl)cc3)nn2)cc1	Huh-7	cell growth or viability, CCK-8	–	50 µM, 72 h	viability	99%
O=C(Cn1ccnc1[N+](=O)[O-])NCc1ccccc1	Trypanosoma cruzi	parasite growth	–	24 h, trypomastigote	IC50	1.04 mg/L
